Activity calls are given as the source filed them. Where a SMILES comes first, the peptide text is derived from it. [ ]: non-standard residue; d: D form. dNMeA = CN[C@H](C)C(=O)O; Sar = CNCC(=O)O
Assays:
Mu-type opioid receptor [1] = biological target: Mu-type opioid receptor (Rattus norvegicus, UniProt P33535); assay: Displacement of [3H]naloxone from mu opioid receptor in rat brain membrane; format: cell membranes
Outline: (§1)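 Competitive displacement on rat brain membranes: [³H]naloxone for mu sites and [³H]deltorphin II for delta sites, giving IC50 values. Selectivity is expressed as IC50(mu)/IC50(delta).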

[2] = biological target: Delta-type opioid receptor (Rattus norvegicus, UniProt P33533); assay: Displacement of [3H]deltorphin2 from delta opioid receptor in rat brain membrane; format: cell membranes; outline: as §1
[3] = biological target: Kappa-type opioid receptor (Cavia porcellus) (UniProt P41144); assay: Displacement of [3H]U-69593 from kappa opioid receptor in guinea pig brain membrane at 10 uM; format: cell membranes
Outline: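 Displacement of [³H]U69,593 from guinea pig brain membrane sites, with test concentrations up to 10 µM.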

Rattus norvegicus = species on record: Rattus norvegicus; assay: Ratio of IC50 for mu opioid receptor in rat brain to IC50 for delta opioid receptor in rat brain; format: tissue-based; outline: as §1
Mu-type opioid receptor [4] = biological target: Mu-type opioid receptor (Cavia porcellus, UniProt P97266); assay: Agonist activity at mu opioid receptor in guinea pig ileum; format: functional, tissue-based
Outline: (§2)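 Isolated guinea pig ileum and mouse vas deferens preparations. A [Leu⁵]enkephalin standard dose–response curve was run for each ileum and vas preparation. Compound IC50 values were normalized to that standard by a published procedure.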

[5] = biological target: Delta-type opioid receptor (Mus musculus, UniProt P32300); assay: Agonist activity at delta opioid receptor in mouse vas deferens; format: functional, tissue-based; outline: as §2
Mus musculus [6] = assay: Analgesic activity in C57 mouse at 2 mg/kg, iv after 15 mins by tail flick test; format: functional, organism-based; set-up: dose 2 mg/kg
Outline: (§3)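 Male C57 mice (20–25 g) housed in groups of five on a 12 h light-dark cycle. Peptide in saline was injected into the tail vein (10 mL/kg total) and flushed with saline; controls received saline. Warm-water (55 °C) tail-flick test, three trials, 15 s cutoff. %MPE = (post − control)/(cutoff − control) × 100, read at baseline, 5, 15, 30, 60 and 120 min. One-way ANOVA at each time point.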

Mus musculus [7] = assay: Analgesic activity in C57 mouse at 2 mg/kg, iv after 5 mins by tail flick test; format: functional, organism-based; set-up: dose 2 mg/kg; outline: as §3

Sequence of Delta-type opioid receptor (Rattus norvegicus, UniProt P33533) (P33533 whole entry): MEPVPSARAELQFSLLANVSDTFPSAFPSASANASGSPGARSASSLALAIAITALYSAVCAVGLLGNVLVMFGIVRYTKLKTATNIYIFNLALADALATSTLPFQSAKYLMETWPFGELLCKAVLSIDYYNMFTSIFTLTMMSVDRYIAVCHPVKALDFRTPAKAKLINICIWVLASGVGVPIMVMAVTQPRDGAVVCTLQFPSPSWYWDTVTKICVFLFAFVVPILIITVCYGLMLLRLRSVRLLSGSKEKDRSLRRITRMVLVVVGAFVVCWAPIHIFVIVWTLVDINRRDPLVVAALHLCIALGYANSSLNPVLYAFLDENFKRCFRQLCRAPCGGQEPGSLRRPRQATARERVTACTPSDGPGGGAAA
Sequence of Kappa-type opioid receptor (Cavia porcellus) (P41144 whole entry): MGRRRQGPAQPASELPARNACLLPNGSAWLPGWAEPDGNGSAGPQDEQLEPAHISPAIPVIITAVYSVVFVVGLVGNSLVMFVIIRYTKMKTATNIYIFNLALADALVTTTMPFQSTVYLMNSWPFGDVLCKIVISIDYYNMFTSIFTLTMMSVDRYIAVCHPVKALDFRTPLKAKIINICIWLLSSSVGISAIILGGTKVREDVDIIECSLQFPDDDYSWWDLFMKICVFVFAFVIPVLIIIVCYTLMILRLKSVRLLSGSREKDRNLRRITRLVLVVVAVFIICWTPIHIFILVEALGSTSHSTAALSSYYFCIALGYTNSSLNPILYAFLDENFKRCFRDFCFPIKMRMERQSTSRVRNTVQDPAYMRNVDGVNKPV
Sequence of Mu-type opioid receptor (Cavia porcellus, UniProt P97266) (P97266 whole entry): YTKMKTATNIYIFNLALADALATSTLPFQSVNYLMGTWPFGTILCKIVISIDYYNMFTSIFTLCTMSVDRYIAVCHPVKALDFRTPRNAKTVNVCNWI
Sequence of Delta-type opioid receptor (Mus musculus, UniProt P32300) (P32300 whole entry): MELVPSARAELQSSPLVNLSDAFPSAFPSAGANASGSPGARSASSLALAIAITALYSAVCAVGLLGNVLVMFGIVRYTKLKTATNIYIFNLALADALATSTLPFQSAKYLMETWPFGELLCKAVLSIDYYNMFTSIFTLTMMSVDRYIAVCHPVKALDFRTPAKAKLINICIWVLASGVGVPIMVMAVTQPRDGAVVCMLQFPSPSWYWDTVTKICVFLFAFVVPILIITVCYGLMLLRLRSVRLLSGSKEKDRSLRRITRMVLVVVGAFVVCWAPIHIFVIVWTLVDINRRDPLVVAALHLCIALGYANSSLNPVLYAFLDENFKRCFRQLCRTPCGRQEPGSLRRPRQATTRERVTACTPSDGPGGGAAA
Sequence of Mu-type opioid receptor (Rattus norvegicus, UniProt P33535) (P33535 whole entry): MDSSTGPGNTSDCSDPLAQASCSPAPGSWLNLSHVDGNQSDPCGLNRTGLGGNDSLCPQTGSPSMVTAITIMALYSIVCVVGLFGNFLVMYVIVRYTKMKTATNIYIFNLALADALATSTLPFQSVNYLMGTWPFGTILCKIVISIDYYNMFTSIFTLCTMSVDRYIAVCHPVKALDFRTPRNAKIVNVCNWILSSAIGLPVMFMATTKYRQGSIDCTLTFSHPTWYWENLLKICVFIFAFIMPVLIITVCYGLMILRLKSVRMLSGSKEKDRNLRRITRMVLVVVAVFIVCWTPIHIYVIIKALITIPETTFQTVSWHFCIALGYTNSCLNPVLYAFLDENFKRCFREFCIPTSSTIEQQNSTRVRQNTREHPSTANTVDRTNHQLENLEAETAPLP

| Structure (SMILES) | IC50 (Mu-type opioid receptor [1]) [µM] | IC50 [2] [µM] | Activity [3] | Ratio IC50 (Rattus norvegicus) | IC50 (Mu-type opioid receptor [4]) [µM] | IC50 [5] [µM] | Activity (Mus musculus [6]) | Activity (Mus musculus [7]) |
| --- | --- | --- | --- | --- | --- | --- | --- | --- |
| C[C@H](C(=O)N[C@@H](Cc1ccccc1)C(=O)N(C)CC(N)=O)N(C)C(=O)[C@@H](N)Cc1ccc(O)cc1 (H-Y[dNMeA]F[Sar]-NH2) | 28.1 | 7.1 | inactive | 3.96 | 22 | 79.7 | Active | Active |
| C[C@H](C(=O)N[C@H]1Cc2ccccc2CN(CC(N)=O)C1=O)N1Cc2cc(O)ccc2C[C@H](N)C1=O | 20.8 | 17.8 | inactive | 1.17 | 3.64 | 30.3 | – | – |
